Results taken from ChEMBL document CHEMBL1121657, “Effects of 1-arylpyrroles and naphthoflavones upon cytochrome P-450 dependent monooxygenase activities” (J Med Chem, 1981).
Each block holds one molecule with its values, some of them ahead of it.

Legend:
Rattus norvegicus [1] = species: Rattus norvegicus; assay: Maximum rate constant for 7-ethoxycoumarin deethylation in rat liver microsomes 3-methylcholanthrene at concentration of 200 nM; details: Microsome
Rattus norvegicus [2] = species: Rattus norvegicus; assay: Michaelis-Menten constant for 7-ethoxycoumarin deethylation in rat liver microsomes exposed to beta-naphthoflavone at 500 uM; details: Microsome
Summary of the method: (§1)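 Liver microsomes from young male Sprague-Dawley rats (75-125 g) given the inducer ip in corn oil at 50 mg/kg on 3 successive days, microsomes isolated on day 4. 7-Ethoxycoumarin (2.5 to 300 μM final) in 0.1 M Tris-HCl pH 7.4 with NADPH-regenerating system. Reaction started with microsomal protein (0.375-0.56 mg), run 4 min at 37 °C, stopped with TCA. 7-Hydroxycoumarin read fluorometrically at pH 10.3. Inhibitor added from methanol stock, ≥4 assays per condition. KM/Vmax obtained by the Eisenthal–Cornish-Bowden direct linear method with 95% distribution-free confidence limits.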

Rattus norvegicus [3] = species: Rattus norvegicus; assay: Maximum rate constant for 7-ethoxycoumarin deethylation in rat liver microsomes exposed to beta-naphthoflavone at concentration of 1000 uM; details: Microsome
Summary of the method: (§2)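 Liver microsomes from male Sprague-Dawley rats given 3MC or βNF ip (50 mg/kg/day, corn oil, 3 days), harvested day 4. NADPH-regenerating system in 0.1 M Tris-HCl pH 7.4. Substrate 2.5-300 μM final. Inhibitor added from methanol stock. Reaction started with 0.375-0.56 mg microsomal protein, run 4 min at 37 °C, stopped with TCA. 7-Hydroxycoumarin fluorescence read at pH 10.3. At least four assays per substrate concentration. KM and Vmax by direct linear method, with distribution-free 95% confidence limits.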

Rattus norvegicus [4] = species: Rattus norvegicus; assay: Michaelis-Menten constant for 7-ethoxycoumarin deethylation in rat liver microsomes exposed to 3-methylcholanthrene at concentration of 200 uM; details: Microsome
Summary of the method: as §2

Rattus norvegicus [5] = species: Rattus norvegicus; assay: Michaelis-Menten constant for 7-ethoxycoumarin deethylation in rat liver microsomes exposed to 3-methylcholanthrene at concentration of 50 nM; details: Microsome
Rattus norvegicus [6] = species: Rattus norvegicus; assay: Maximum rate constant for 7-ethoxycoumarin deethylation in rat liver microsomes exposed to beta-naphthoflavone at concentration of 1500 uM; details: Microsome
Summary of the method: as §2

Rattus norvegicus [7] = species: Rattus norvegicus; assay: Maximum rate constant for 7-ethoxycoumarin deethylation in rat liver microsomes exposed to beta-naphthoflavone at 500 uM; details: Microsome
Summary of the method: as §2

Rattus norvegicus [8] = species: Rattus norvegicus; assay: Compound was evaluated for alpha -rate constant, in liver microsomes from 3-methylcholanthrene-exposed rats; details: Microsome
Summary of the method: (§3)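 Rats (male Sprague-Dawley, 75-125 g) dosed ip with 3MC or βNF, 50 mg/kg in corn oil, on 3 successive days; liver microsomes isolated day 4. 7-Ethoxycoumarin deethylation (2.5-300 μM substrate) measured with inhibitor present; KM and Vmax by Eisenthal–Cornish-Bowden direct linear method. Ki from x-intercept of least-squares KM/Vmax vs [I]; αKi from x-intercept of 1/Vmax vs [I].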

Rattus norvegicus [9] = species: Rattus norvegicus; assay: Michaelis-Menten constant for 7-ethoxycoumarin deethylation in rat liver microsomes exposed to beta-naphthoflavone at 1000 nM; details: Microsome
Rattus norvegicus [10] = species: Rattus norvegicus; assay: Michaelis-Menten constant for 7-ethoxycoumarin deethylation in rat liver microsomes exposed to beta-naphthoflavone at 1500 nM; details: Microsome
Rattus norvegicus [11] = species: Rattus norvegicus; assay: Maximum rate constant for 7-ethoxycoumarin deethylation in rat liver microsomes 3-methylcholanthrene at concentration of 100 nM; details: Microsome
Rattus norvegicus [12] = species: Rattus norvegicus; assay: Michaelis-Menten constant for 7-ethoxycoumarin deethylation in rat liver microsomes exposed to 3-methylcholanthrene at concentration of 100 uM; details: Microsome
Summary of the method: as §2

[13] = Compound was evaluated for inhibition constant, in liver microsomes from beta-naphthoflavone-exposed rats; design: species or system Rattus norvegicus, Microsome
Rattus norvegicus [14] = species: Rattus norvegicus; assay: Compound was evaluated for alpha -rate constant, in liver microsomes from beta-naphthoflavone-exposed rats; details: Microsome
Summary of the method: as §3

[15] = Compound was evaluated for inhibition constant, in liver microsomes from 3-methylcholanthrene-exposed rats; design: species or system Rattus norvegicus, Microsome
Rattus norvegicus [16] = species: Rattus norvegicus; assay: Maximum rate constant for 7-ethoxycoumarin deethylation in rat liver microsomes 3-methylcholanthrene at concentration of 50 nM; details: Microsome
Rattus norvegicus [17] = species: Rattus norvegicus; assay: Michaelis-Menten constant for 7-ethoxycoumarin deethylation in rat liver microsomes exposed to beta-naphthoflavone at 5 uM; details: Microsome
Summary of the method: as §2

Rattus norvegicus [18] = species: Rattus norvegicus; assay: Maximum rate constant for 7-ethoxycoumarin deethylation in rat liver microsomes exposed to beta-naphthoflavone at 2.5 uM; details: Microsome
Summary of the method: as §2

Rattus norvegicus [19] = species: Rattus norvegicus; assay: Michaelis-Menten constant for 7-ethoxycoumarin deethylation in rat liver microsomes exposed to beta-naphthoflavone at 1 uM; details: Microsome
Summary of the method: as §2

Rattus norvegicus [20] = species: Rattus norvegicus; assay: Maximum rate constant for 7-ethoxycoumarin deethylation in rat liver microsomes exposed to beta-naphthoflavone at 5 uM; details: Microsome
Summary of the method: as §2

Rattus norvegicus [21] = species: Rattus norvegicus; assay: Michaelis-Menten constant for 7-ethoxycoumarin deethylation in rat liver microsomes exposed to beta-naphthoflavone at 2.5 uM; details: Microsome
Summary of the method: as §2

Rattus norvegicus [22] = species: Rattus norvegicus; assay: Maximum rate constant for 7-ethoxycoumarin deethylation in rat liver microsomes exposed to beta-naphthoflavone at 1 uM; details: Microsome
Summary of the method: as §2

Rattus norvegicus [23] = species: Rattus norvegicus; assay: Michaelis-Menten constant for 7-ethoxycoumarin deethylation in rat liver microsomes exposed to 3-methylcholanthrene at concentration of 10 uM; details: Microsome
Summary of the method: as §2

Rattus norvegicus [24] = species: Rattus norvegicus; assay: Maximum rate constant for 7-ethoxycoumarin deethylation in rat liver microsomes exposed to 3-methylcholanthrene at 5 uM; details: Microsome
Summary of the method: as §2

Rattus norvegicus [25] = species: Rattus norvegicus; assay: Compound was evaluated for alpha inhibition constant, in liver microsomes from 3-methylcholanthrene-exposed rats; details: Microsome
Summary of the method: as §3

Rattus norvegicus [26] = species: Rattus norvegicus; assay: Compound was evaluated for alpha inhibition constant, in liver microsomes from beta-naphthoflavone-exposed rats; details: Microsome
Summary of the method: as §3

Rattus norvegicus [27] = species: Rattus norvegicus; assay: Michaelis-Menten constant for 7-ethoxycoumarin deethylation in rat liver microsomes exposed to beta-naphthoflavone at 200 uM; details: Microsome
Summary of the method: as §2

Rattus norvegicus [28] = species: Rattus norvegicus; assay: Maximum rate constant for 7-ethoxycoumarin deethylation in rat liver microsomes exposed to 3-methylcholanthrene at 50 uM; details: Microsome
Summary of the method: as §2

Rattus norvegicus [29] = species: Rattus norvegicus; assay: Michaelis-Menten constant for 7-ethoxycoumarin deethylation in rat liver microsomes 3-methylcholanthrene at a concentration of 5 uM; details: Microsome
Summary of the method: as §2

Rattus norvegicus [30] = species: Rattus norvegicus; assay: Michaelis-Menten constant for 7-ethoxycoumarin deethylation in rat liver microsomes exposed to 3-methylcholanthrene at a concentration of 5 uM; details: Microsome
Summary of the method: as §2

Rattus norvegicus [31] = species: Rattus norvegicus; assay: Michaelis-Menten constant for 7-ethoxycoumarin deethylation in rat liver microsomes exposed to beta-naphthoflavone at 50 uM; details: Microsome
Summary of the method: as §1

Rattus norvegicus [32] = species: Rattus norvegicus; assay: Maximum rate constant for 7-ethoxycoumarin deethylation in rat liver microsomes exposed to beta-naphthoflavone at 200 uM; details: Microsome
Summary of the method: as §2

Rattus norvegicus [33] = species: Rattus norvegicus; assay: Michaelis-Menten constant for 7-ethoxycoumarin deethylation in rat liver microsomes exposed to beta-naphthoflavone at 100 uM; details: Microsome
Summary of the method: as §2

Rattus norvegicus [34] = species: Rattus norvegicus; assay: Maximum rate constant for 7-ethoxycoumarin deethylation in rat liver microsomes exposed to beta-naphthoflavone at 100 uM; details: Microsome
Summary of the method: as §2

Rattus norvegicus [35] = species: Rattus norvegicus; assay: Michaelis-Menten constant for 7-ethoxycoumarin deethylation in rat liver microsomes exposed to beta-naphthoflavone at 10 uM […]; details: Microsome
Summary of the method: as §2

Rattus norvegicus [36] = species: Rattus norvegicus; assay: Maximum rate constant for 7-ethoxycoumarin deethylation in rat liver microsomes exposed to beta-naphthoflavone at 150 uM; details: Microsome
Summary of the method: as §2

Rattus norvegicus [37] = species: Rattus norvegicus; assay: Maximum rate constant for 7-ethoxycoumarin deethylation in rat liver microsomes exposed to beta-naphthoflavone at 50 uM; details: Microsome
Summary of the method: as §2

Rattus norvegicus [38] = species: Rattus norvegicus; assay: Michaelis-Menten constant for 7-ethoxycoumarin deethylation in rat liver microsomes exposed to beta-naphthoflavone at 150 uM; details: Microsome
Summary of the method: as §2

Vmax (pM min-1 mg-1) (Rattus norvegicus [1]): 88
Km (Rattus norvegicus [2]): 36.9 µM
Vmax (pM min-1 mg-1) (Rattus norvegicus [3]): 1240
Km (Rattus norvegicus [4]): 31.5 µM
Km (Rattus norvegicus [5]): 19.2 µM
Vmax (pM min-1 mg-1) (Rattus norvegicus [6]): 1210
Vmax (pM min-1 mg-1) (Rattus norvegicus [7]): 1300
Alpha Ki (Rattus norvegicus [8]): 0.21 µM
Km (Rattus norvegicus [9]): 66.3 µM
Km (Rattus norvegicus [10]): 93.1 µM
Vmax (pM min-1 mg-1) (Rattus norvegicus [11]): 114
Km (Rattus norvegicus [12]): 16.7 µM
Ki [13]: 0.24 µM
Alpha Ki (Rattus norvegicus [14]): 11 µM
Ki [15]: 0.049 µM
Vmax (pM min-1 mg-1) (Rattus norvegicus [16]): 150
SMILES: O=c1cc(-c2ccccc2)oc2cc3ccccc3cc12

Km (Rattus norvegicus [17]): 41.7 µM
Vmax (pM min-1 mg-1) (Rattus norvegicus [18]): 346
Km (Rattus norvegicus [19]): 22.1 µM
Vmax (pM min-1 mg-1) (Rattus norvegicus [20]): 227
Ki [13]: 0.3 µM
Alpha Ki (Rattus norvegicus [14]): 1.4 µM
Km (Rattus norvegicus [21]): 35.8 µM
Vmax (pM min-1 mg-1) (Rattus norvegicus [22]): 734
SMILES: CC(C)c1ccccc1-n1ccnc1

Km (Rattus norvegicus [23]): 29.7 µM
Vmax (pM min-1 mg-1) (Rattus norvegicus [24]): 141
Alpha Ki (Rattus norvegicus [25]): 60 µM
Alpha Ki (Rattus norvegicus [26]): 270 µM
Km (Rattus norvegicus [27]): 91.3 µM
Vmax (pM min-1 mg-1) (Rattus norvegicus [28]): 94
Km (Rattus norvegicus [29]): 10.2 µM
Km (Rattus norvegicus [30]): 17.9 µM
Km (Rattus norvegicus [31]): 44.1 µM
Ki [13]: 19 µM
Vmax (pM min-1 mg-1) (Rattus norvegicus [32]): 493
Km (Rattus norvegicus [33]): 52.2 µM
Vmax (pM min-1 mg-1) (Rattus norvegicus [34]): 652
Ki [15]: 11 µM
SMILES: CC(C)c1ccccc1-n1cccc1

Km (Rattus norvegicus [35]): 41.2 µM
Vmax (pM min-1 mg-1) (Rattus norvegicus [36]): 669
Vmax (pM min-1 mg-1) (Rattus norvegicus [37]): 819
Km (Rattus norvegicus [31]): 28.4 µM
Ki [13]: 27 µM
Alpha Ki (Rattus norvegicus [14]): 430 µM
Km (Rattus norvegicus [38]): 64.3 µM
Vmax (pM min-1 mg-1) (Rattus norvegicus [34]): 760
SMILES: c1ccc(-n2cccc2)cc1
